The test system of data set [1] is Mus musculus. The data set can be described thus: Anticonvulsant activity in ip dosed Swiss mouse assessed as protection against maximal electroshock-induced seizure administered 15 mins before test. It is filed as functional. In short, it runs like this: (§1)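 Mice in groups of 8, each used once, given various i.p. doses of fresh solution at the stated pretreatment time before maximal electroshock. Protection percentages give dose-response lines by Litchfield-Wilcoxon. ED50 is the dose protecting 50% of mice against MES seizures, reported ± S.E.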

Data set [2] has as its system Mus musculus. The data set can be described thus: Protective index, ratio of TD50 for Swiss mouse administered 30 mins before test to ED50 for Swiss mouse administered 30 mins before test. Format: functional. In short, it runs like this: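 PI equals chimney-test TD50 divided by MES-test ED50, both determined after i.p. dosing at the same pretreatment time in groups of 8 mice.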

Data set [3] relates to Mus musculus. The data set can be described thus: Protective index, ratio of TD50 for Swiss mouse administered 15 mins before test to ED50 for Swiss mouse administered 15 mins before test. It is filed as functional.
Data set [4] is described as follows: Neurotoxicity in ip dosed Swiss mouse assessed as delay in motor coordination administered 15 mins before test by chimney test. Format: toxicity, organism-based. The settings on record: in vivo. In short, it runs like this:
(§2)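 Chimney test (Boissier). Mice must climb backward up a transparent tube (3 cm i.d., 30 cm long) within 60 s, and failure marks motor impairment. At least four groups of 8 mice receive various i.p. doses at the stated pretreatment time. TD50 comes from log-probit dose-response analysis (Litchfield-Wilcoxon), ± S.E.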

Data set [5] relates to Mus musculus. As to the kind of experiment: Anticonvulsant activity in ip dosed Swiss mouse assessed as protection against maximal electroshock-induced seizure administered 60 mins before test. It is filed as functional. An outline of the steps: as §1
The test system of data set [6] is Mus musculus. The data set can be described thus: Anticonvulsant activity in ip dosed Swiss mouse assessed as protection against maximal electroshock-induced seizure administered 30 mins before test. It is filed as functional. In short, it runs like this:
as §1

Data set [7] has as its system Mus musculus. As to the kind of experiment: Anticonvulsant activity in Swiss mouse assessed as protection against maximal electroshock-induced seizure at 300 mg/kg, ip administered 15 mins before test. Format: functional. The settings on record: route intraperitoneal. In short, it runs like this:
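Mice in groups of 8, each used once, after 7 days' adaptation. Fixed 300 mg/kg dose given i.p. from freshly prepared solution, then maximal electroshock applied at the stated pretreatment time. Read-out is the percentage of the 8 mice protected against MES-induced seizures.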

Data set [8] in a line: Neurotoxicity in ip dosed Swiss mouse assessed as delay in motor coordination administered 60 mins before test by chimney test. It is filed as toxicity, organism-based. The settings on record: in vivo. An outline of the steps:
as §2

In data set [9] the test system is Mus musculus. As to the kind of experiment: Anticonvulsant activity in ip dosed Swiss mouse assessed as protection against maximal electroshock-induced seizure administered 120 mins before test. Format: functional. In short, it runs like this:
as §1

Data set [10] relates to Mus musculus. The data set can be described thus: Protective index, ratio of TD50 for Swiss mouse administered 120 mins before test to ED50 for Swiss mouse administered 120 mins before test. Format: functional.
Data set [11] relates to Mus musculus. The data set can be described thus: Protective index, ratio of TD50 for Swiss mouse administered 60 mins before test to ED50 for Swiss mouse administered 60 mins before test. It is filed as functional.
Data set [12] in a line: Neurotoxicity in ip dosed Swiss mouse assessed as delay in motor coordination administered 30 mins before test by chimney test. Format: toxicity, organism-based. The settings on record: in vivo. An outline of the steps: as §2
The nature of data set [13]: Neurotoxicity in ip dosed Swiss mouse assessed as delay in motor coordination administered 120 mins before test by chimney test. Format: toxicity, organism-based. The settings on record: in vivo. An outline of the steps: as §2
Another data set relates to Brain. As to the kind of experiment: Drug uptake in Swiss mouse brain assessed as per 1 mg of tissue at 300 mg/kg, ip. The arrangement: dose 300 mg/kg, route intraperitoneal. It is filed as ADME, organism-based. The settings on record: in vivo.

Consider `CCn1c(S)nnc1-c1cccc(Cl)c1`, for which the median effective dose (ED50) in the data set on Mus musculus [1] worked out at 153 mg/kg; in the data set on Mus musculus [5] it was 252 mg/kg; with Mus musculus [6] it was 204 mg/kg; with Mus musculus [9], 320 mg/kg. In addition, the “Ratio TD50/ED50” value in the data set with Mus musculus [2] came to 3.7; in the data set on Mus musculus [3], 4.8; with Mus musculus [10], 2.8; with Mus musculus [11] it was 2.9. Also, the TD50 at 0.25 h in data set [4] is 731 mg/kg. Besides, the Activity with Mus musculus [7] was found to be 100%. Moreover, in [8], the TD50 at 1 h was 742 mg/kg. In addition, the TD50 at 0.5 h in data set [12] was 753 mg/kg. For the same molecule, in data set [13], the TD50 at 2 h was determined as 887 mg/kg.

Turning to `CCCCCCCCCCCCn1c(-c2cccc(Cl)c2)n[nH]c1=S`, the Drug uptake result with Brain was “Not Active”.

Take `CCCCn1c(-c2cccc(Cl)c2)n[nH]c1=S`: the 50% effective dose (ED50) turned out to be 38.5 mg/kg in the data set with Mus musculus [1], 156 mg/kg with Mus musculus [5], 77.8 mg/kg with Mus musculus [6] and 311 mg/kg with Mus musculus [9]. For the same molecule, the “Ratio TD50/ED50” value in the data set on Mus musculus [2] is given as 5.2; in the data set on Mus musculus [3], 10.3; in the data set on Mus musculus [10], 1.4; with Mus musculus [11] it was 2.7. For the same molecule, in [4], the TD50 at 0.25 h was 398 mg/kg. For the same molecule, the Activity in the data set with Mus musculus [7] was found to be 100%. Also, in data set [8], the TD50 at 1 h came out at 414 mg/kg. The TD50 at 0.5 h in [12] turned out to be 405 mg/kg. In addition, in [13], the TD50 at 2 h was 429 mg/kg.

On to `CCCCCn1c(-c2cccc(Cl)c2)n[nH]c1=S`, for which the ED50 amounted to 46.5 mg/kg with Mus musculus [1], 69.5 mg/kg in the data set with Mus musculus [5], 65.2 mg/kg in the data set with Mus musculus [6] and 147 mg/kg in the data set with Mus musculus [9]. Moreover, the “Ratio TD50/ED50” value is listed as 4.8 with Mus musculus [2], 6.7 in the data set with Mus musculus [3], 2.7 in the data set on Mus musculus [10] and 4.4 with Mus musculus [11]. Moreover, the TD50 at 0.25 h in data set [4] was 310 mg/kg. The Activity with Mus musculus [7] turned out to be 100%. For the same molecule, in data set [8], the TD50 at 1 h was determined as 303 mg/kg. Moreover, in [12], the TD50 at 0.5 h turned out to be 310 mg/kg. Besides, in data set [13], the TD50 at 2 h amounted to 392 mg/kg.

As to `CCCCCCn1c(-c2cccc(Cl)c2)n[nH]c1=S`, the ED50 in the data set on Mus musculus [1] was determined as 47.6 mg/kg; in the data set with Mus musculus [5] it was 98.1 mg/kg; in the data set on Mus musculus [6], 68.3 mg/kg; with Mus musculus [9] it was 160 mg/kg. Also, the “Ratio TD50/ED50” value with Mus musculus [2] turned out to be 6.8; in the data set with Mus musculus [3] it was 9.7; in the data set on Mus musculus [10] it was 2.8; in the data set with Mus musculus [11], 4.7. Besides, the Activity in the data set on Mus musculus [7] was determined as 100%.

With `CCCCCCCn1c(-c2cccc(Cl)c2)n[nH]c1=S`, the ED50 with Mus musculus [1] worked out at 55.1 mg/kg; in the data set on Mus musculus [5] it was 102 mg/kg; in the data set with Mus musculus [6], 65.2 mg/kg; in the data set with Mus musculus [9] it was 135 mg/kg. The “Ratio TD50/ED50” value was 6.5 in the data set on Mus musculus [2], 7.5 in the data set with Mus musculus [3], 3.3 in the data set on Mus musculus [10] and 4.2 in the data set with Mus musculus [11]. The TD50 at 0.25 h in data set [4] stood at 416 mg/kg. Also, the Activity in the data set on Mus musculus [7] stood at 100%. Further, the TD50 at 1 h in [8] worked out at 430 mg/kg. For the same molecule, in data set [12], the TD50 at 0.5 h is 423 mg/kg. Further, the TD50 at 2 h in data set [13] is 440 mg/kg.

As for `CCCCCCCCCn1c(-c2cccc(Cl)c2)n[nH]c1=S`, the median effective dose (ED50) was determined as 144 mg/kg in the data set on Mus musculus [1], 105 mg/kg in the data set with Mus musculus [5], 130 mg/kg in the data set with Mus musculus [6] and 143 mg/kg in the data set with Mus musculus [9]. Further, the “Ratio TD50/ED50” value in the data set with Mus musculus [2] was found to be 5.5; with Mus musculus [3] it was 4.6; with Mus musculus [10] it was 4.6; in the data set on Mus musculus [11], 6.1. Further, the TD50 at 0.25 h in data set [4] stood at 667 mg/kg. Moreover, the Activity in the data set on Mus musculus [7] was found to be 100%. For the same molecule, the TD50 at 1 h in data set [8] was 640 mg/kg. The TD50 at 0.5 h in data set [12] was 713 mg/kg. Also, the TD50 at 2 h in data set [13] worked out at 659 mg/kg.

For the molecule `CCCC(CCC)C(=O)[O-].CCCC(CCC)C(=O)[O-].[Mg+2]` [MAGNESIUM VALPROATE], the TD50 at 0.25 h in [4] turned out to be 363 mg/kg. Besides, the TD50 at 1 h in data set [8] is 417 mg/kg. In [12], the TD50 at 0.5 h was 373 mg/kg. Besides, the TD50 at 2 h in [13] was determined as 512 mg/kg.
